In ChEMBL document CHEMBL3351510, “Identification and development of 2-methylimidazo[1,2-a]pyridine-3-carboxamides as Mycobacterium tuberculosis pantothenate synthetase inhibitors” (Bioorg Med Chem, 2014):
Converted amounts (≈) assume the structure as drawn.

How the values were obtained:
Pantothenate synthetase = target: T1, Pantothenate synthetase (Mycobacterium tuberculosis, UniProt P9WIL5); experiment: Inhibition of Mycobacterium tuberculosis pantothenate synthetase expressed in Escherichia coli BL21 (DE3) by spectrophotometry
T1 sequence (P9WIL5 whole entry): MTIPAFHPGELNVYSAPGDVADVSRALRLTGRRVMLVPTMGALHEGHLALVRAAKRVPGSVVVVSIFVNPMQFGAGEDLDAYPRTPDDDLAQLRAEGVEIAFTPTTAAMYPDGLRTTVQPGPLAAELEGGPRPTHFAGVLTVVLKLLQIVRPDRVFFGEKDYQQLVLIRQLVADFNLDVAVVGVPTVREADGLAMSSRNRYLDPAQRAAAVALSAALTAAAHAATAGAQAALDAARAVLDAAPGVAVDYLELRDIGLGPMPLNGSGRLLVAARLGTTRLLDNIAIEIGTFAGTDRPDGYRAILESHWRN
Outline: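 Reaction started by adding PS diluted in buffer; absorbance at 340 nm read every 12 s for 120 s. Percent inhibition = 100 × [1 − (compound rate − background rate)/(full reaction rate − background rate)].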

[1] = system: Mycobacterium tuberculosis; experiment: Antimycobacterial activity against Mycobacterium tuberculosis H37Rv ATCC 27294 assessed as growth inhibition after 28 days by agar dilution method; type: functional; conditions: H37Rv ATCC 27294, 672 h
Outline: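 Agar dilution in Middlebrook 7H11 with OADC; two-fold dilutions, final 50 to 0.78 µg/mL. Inoculum from fresh 7H11 slants, 1 mg/mL wet weight in 0.05% Tween 80 saline, diluted 10⁻² (~10⁷ cfu/mL); 5 µL spotted per tube. Incubated 37 °C, read at 28 days; MIC = lowest concentration giving complete growth inhibition. Isoniazid, ethambutol, GSK358607A references.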

[2] = Cytotoxicity against mouse RAW264.7 cells assessed as inhibition of cell viability at 50 uM after 72 hrs by MTT assay; type: cell-based; conditions: read-out: INH
[3] = target: T2, Pantothenate synthetase (Mycobacterium tuberculosis) (UniProt P9WIL5); experiment: Binding affinity to Mycobacterium tuberculosis pantothenate synthetase assessed as melting temperature by differential scanning fluorimetry
T2 sequence (whole entry): T1 sequence (P9WIL5 whole entry)
Outline: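 Protein–ligand complexes with SYPRO Orange dye heated 25 to 95 °C in 0.1 °C steps; fluorescence tracked to obtain Tm, with shift relative to native protein taken as stabilisation from binding.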

Cc1nc2ccccn2c1C(=O)NNC(=O)c1ccc(Cl)cc1Cl
IC50 (Pantothenate synthetase): 5.13 µM
MIC [1]: 17.2 µM (≈ 6.25 µg/mL)
cytotoxicity at 72 h, 50 µM [2]: 20.1%

Cc1nc2ccccn2c1C(=O)N/N=C/c1ccc(C(F)(F)F)cc1
IC50 (Pantothenate synthetase): 8.18 µM
MIC [1]: 9.01 µM (≈ 3.12 µg/mL)
cytotoxicity at 72 h, 50 µM [2]: 24.6%

Cc1nc2ccccn2c1C(=O)NNC(=O)c1cccc([N+](=O)[O-])c1
IC50 (Pantothenate synthetase): 9.2 µM
MIC [1]: 36.8 µM (≈ 12.5 µg/mL)

Cc1nc2ccccn2c1C(=O)NNC(=O)c1ccco1
IC50 (Pantothenate synthetase): 8.93 µM
MIC [1]: 11 µM (≈ 3.12 µg/mL)
cytotoxicity at 72 h, 50 µM [2]: 16.8%

CC[C@@H](CO)NCCN[C@@H](CC)CO [ETHAMBUTOL]
IC50 (Pantothenate synthetase): > 25 µM
MIC [1]: 7.64 µM (≈ 1.56 µg/mL)

Cc1nc2ccccn2c1C(=O)N/N=C/c1ccccc1
IC50 (Pantothenate synthetase): 4.86 µM
MIC [1]: 179 µM (≈ 49.9 µg/mL)

Cc1nc2ccccn2c1C(=O)NNC(=O)c1cccc2ccccc12
IC50 (Pantothenate synthetase): 1.9 µM
MIC [1]: 4.53 µM (≈ 1.56 µg/mL)
cytotoxicity at 72 h, 50 µM [2]: 28.4%
Tm [3]: 51 °C

Cc1nc2ccccn2c1C(=O)NCCc1ccccc1
IC50 (Pantothenate synthetase): 5.77 µM
MIC [1]: 89.3 µM (≈ 24.9 µg/mL)

Cc1ccc(/C=N/NC(=O)c2c(C)nc3ccccn23)cc1
IC50 (Pantothenate synthetase): 7.46 µM
MIC [1]: 21.3 µM (≈ 6.24 µg/mL)
cytotoxicity at 72 h, 50 µM [2]: 16.7%

Cc1nc2ccccn2c1C(=O)N/N=C/c1ccc(O)cc1
IC50 (Pantothenate synthetase): 7.49 µM
MIC [1]: 21.2 µM (≈ 6.24 µg/mL)
cytotoxicity at 72 h, 50 µM [2]: 19.4%

COc1cc(/C=N/NC(=O)c2c(C)nc3ccccn23)cc(OC)c1OC
IC50 (Pantothenate synthetase): 7.05 µM
MIC [1]: 67.8 µM (≈ 25 µg/mL)

Cc1nc2ccccn2c1C(=O)NCc1ccccc1
IC50 (Pantothenate synthetase): 2.74 µM
MIC [1]: 23.5 µM (≈ 6.23 µg/mL)
cytotoxicity at 72 h, 50 µM [2]: 24.5%

Cc1nc2ccccn2c1C(=O)NC1CCCCC1
IC50 (Pantothenate synthetase): 1.99 µM
MIC [1]: 96.9 µM (≈ 24.9 µg/mL)

NNC(=O)c1ccncc1 [ISONIAZID]
IC50 (Pantothenate synthetase): > 25 µM
MIC [1]: 0.72 µM (≈ 0.0987 µg/mL)

Cc1nc2ccccn2c1C(=O)Nc1ccc(Cl)cc1
IC50 (Pantothenate synthetase): 2.6 µM
MIC [1]: 87.4 µM (≈ 25 µg/mL)

Cc1nc2ccccn2c1C(=O)N/N=C/c1ccc(F)cc1
IC50 (Pantothenate synthetase): 3.77 µM
MIC [1]: 21 µM (≈ 6.23 µg/mL)
cytotoxicity at 72 h, 50 µM [2]: 20.9%

COc1ccccc1C(=O)NNC(=O)c1c(C)nc2ccccn12
IC50 (Pantothenate synthetase): 8.21 µM
MIC [1]: 19.2 µM (≈ 6.24 µg/mL)
cytotoxicity at 72 h, 50 µM [2]: 19%

Cc1ccc(C(=O)NNC(=O)c2c(C)nc3ccccn23)cc1
IC50 (Pantothenate synthetase): 3.35 µM
MIC [1]: 80.9 µM (≈ 24.9 µg/mL)

CCOc1ccc(NC(=O)c2c(C)nc3ccccn23)cc1
IC50 (Pantothenate synthetase): > 25 µM
MIC [1]: 42.2 µM (≈ 12.5 µg/mL)

Cc1nc2ccccn2c1C(=O)NNC(=O)c1ccccc1
IC50 (Pantothenate synthetase): 3.54 µM
MIC [1]: 42.4 µM (≈ 12.5 µg/mL)

Cc1nc2ccccn2c1C(=O)N/N=C/c1ccc([N+](=O)[O-])cc1
IC50 (Pantothenate synthetase): > 25 µM
MIC [1]: 38.6 µM (≈ 12.5 µg/mL)

Cc1nc2ccccn2c1C(=O)NNC(=O)C1CCCCC1
IC50 (Pantothenate synthetase): 7.7 µM
MIC [1]: 10.4 µM (≈ 3.12 µg/mL)
cytotoxicity at 72 h, 50 µM [2]: 31.7%

Cc1nc2ccccn2c1C(=O)Nc1ccc(Br)cc1
IC50 (Pantothenate synthetase): 6.95 µM
MIC [1]: 37.9 µM (≈ 12.5 µg/mL)

Cc1nc2ccccn2c1C(=O)N/N=C/c1ccc(Br)cc1
IC50 (Pantothenate synthetase): 4.43 µM
MIC [1]: 35 µM (≈ 12.5 µg/mL)

Cc1nc2ccccn2c1C(=O)N/N=C/c1ccc(OCc2ccccc2)cc1
IC50 (Pantothenate synthetase): 5.37 µM
MIC [1]: 32.5 µM (≈ 12.5 µg/mL)

Cc1nc2ccccn2c1C(=O)Nc1cccc(C(F)(F)F)c1
IC50 (Pantothenate synthetase): 7.01 µM
MIC [1]: 78.1 µM (≈ 24.9 µg/mL)

Cc1ccc2nc(C)c(C(=O)NCc3cccs3)n2c1
IC50 (Pantothenate synthetase): 8.12 µM
MIC [1]: 0.19 µM (≈ 0.0542 µg/mL)

COc1ccc(/C=N/NC(=O)c2c(C)nc3ccccn23)cc1
IC50 (Pantothenate synthetase): 6.37 µM
MIC [1]: 80.9 µM (≈ 24.9 µg/mL)

Cc1nc2ccccn2c1C(=O)NNC(=O)c1cc([N+](=O)[O-])cc([N+](=O)[O-])c1
IC50 (Pantothenate synthetase): 6.48 µM
MIC [1]: 16.2 µM (≈ 6.24 µg/mL)
cytotoxicity at 72 h, 50 µM [2]: 40.6%

Cc1nc2ccccn2c1C(=O)Nc1ccccn1
IC50 (Pantothenate synthetase): > 25 µM
MIC [1]: 98.8 µM (≈ 24.9 µg/mL)

Cc1nc2ccccn2c1C(=O)NNC(=O)c1ccc(Oc2ccccc2)cc1
IC50 (Pantothenate synthetase): 7.22 µM
MIC [1]: 32.3 µM (≈ 12.5 µg/mL)

Cc1nc2ccccn2c1C(=O)NCc1ccco1
IC50 (Pantothenate synthetase): 2.81 µM
MIC [1]: 24.4 µM (≈ 6.23 µg/mL)
cytotoxicity at 72 h, 50 µM [2]: 20.7%

Cc1nc2ccccn2c1C(=O)Nc1ccccc1
IC50 (Pantothenate synthetase): 12.8 µM
MIC [1]: 188 µM (≈ 47.2 µg/mL)
